In PMC2880618 (Bioconjugate chemistry, 2009):
Where “and” joins values, the source holds several entries; their conditions need not be identical. Equal values may be shown once.

Legend:
[1] = C57 normal mice, cited from earlier work
sigma-1 receptor = sigma-1 receptor (Cavia porcellus, UniProt Q60492); assay: Sigma-1 receptor competitive binding assay; set-up: species or system guinea pig
Summary of the method: (§1)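 Sigma-1: guinea pig brain membranes with 3H-PENT. Sigma-2: rat liver membranes from Sprague-Dawley rats with 3H-DTG, plus 1 μM dextrallorphane to mask sigma-1 sites.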

sigma-2 receptor = target: T1, sigma-2 receptor (Rattus norvegicus, UniProt Q5U3Y7); assay: Sigma-2 receptor competitive binding assay
T1 sequence (Q5U3Y7 1-176): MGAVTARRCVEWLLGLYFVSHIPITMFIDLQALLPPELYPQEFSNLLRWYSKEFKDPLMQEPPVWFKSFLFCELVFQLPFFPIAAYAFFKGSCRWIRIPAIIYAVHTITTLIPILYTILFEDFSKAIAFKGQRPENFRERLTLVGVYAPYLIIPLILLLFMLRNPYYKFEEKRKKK
Summary of the method: as §1

[2] = system: B16F1 melanoma tumor xenograft; assay: Tissue distribution studies in C57 mice bearing B16F1 tumor xenograft; type: in vivo; details: for F-18 uptake in brain, Percent Injected Dose per gram Tissue / F-18 uptake in heart, Percent Injected Dose per gram Tissue / F-18 uptake in intestine, Percent Injected Dose per gram Tissue / F-18 uptake in kidneys, Percent Injected Dose per gram Tissue / F-18 uptake in liver, Percent Injected Dose per gram Tissue / F-18 uptake in lung, Percent Injected Dose per gram Tissue / F-18 uptake in muscle, Percent Injected Dose per gram Tissue / F-18 uptake in spleen, Percent Injected Dose per gram Tissue / F-18 uptake in the tumor / F-18 uptake in blood, Percent Injected Dose per gram Tissue / F-18 uptake in bone, Percent Injected Dose per gram Tissue: C57 mice bearing B16F1 melanoma tumor xenograft; for F-18 uptake in brain, Percent Injected Dose per gram Tissue / F-18 uptake in heart, Percent Injected Dose per gram Tissue / F-18 uptake in intestine, Percent Injected Dose per gram Tissue / F-18 uptake in kidneys, Percent Injected Dose per gram Tissue / F-18 uptake in liver, Percent Injected Dose per gram Tissue / F-18 uptake in lung, Percent Injected Dose per gram Tissue / F-18 uptake in muscle, Percent Injected Dose per gram Tissue / F-18 uptake in spleen, Percent Injected Dose per gram Tissue / F-18 uptake in blood, Percent Injected Dose per gram Tissue / F-18 uptake in bone, Percent Injected Dose per gram Tissue: tail vein, mean±SEM n=5; for F-18 uptake in the tumor: n=5
Summary of the method: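 C57 mice (6–8 weeks) inoculated in the right flank with ~5×10^6 B16F1 cells in 0.1 mL Matrigel:PBS (50:50). Studied once tumors exceeded 200 mm³. ~15 μCi radiotracer in 100 μL saline given by tail vein. Mice euthanized at 30, 60, 120 and 180 min; tissues washed, weighed and gamma-counted against an injected-dose standard. %ID/g ([…], n=5) and tumor-to-tissue ratios reported.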

[3] = Tissue distribution studies in normal ICR mice; type: in vivo; details: tail vein, mean±SEM n=5
Summary of the method: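 Normal ICR mice (6–8 weeks) received ~15 μCi radiotracer in 100 μL saline by tail vein. At 30, 60, 120 and 180 min mice were euthanized; tissues removed, washed with PBS, weighed and gamma-counted with an injected-dose standard. Values expressed as %ID/g; group differences by unpaired Student's t-test, P<0.05.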

[4] = Lipophilicity, shake flask 1-octanol/PBS pH 7.4; type: physicochemical; details: 1-octanol/phosphate-buffered saline
Summary of the method: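 Shake-flask partition: ~500 Kcpm radiotracer added to 1 mL 1-octanol plus 1 mL PBS pH 7.4, in triplicate. Tubes vortexed 3 min and layers allowed to separate. 100 μL aliquots of each phase counted for radioactivity; log P calculated from the counts.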

B16F1 melanoma cells = assay: In vitro uptake assay in melanoma cells; type: cell-based, mouse; details: 1×10^6 cells/tube, 60 min, room temperature, n=3 tubes
Summary of the method: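 B16F1 mouse melanoma cells grown in DMEM with 10% FBS at 37°C, 5% CO2. At 80–90% confluence they were trypsinized and resuspended in PBS pH 7.4. Aliquots of 1×10^5, 5×10^5, 8×10^5 and 1×10^6 cells in triplicate tubes got ~200 Kcpm radiotracer for 1 hr at 22°C. Tubes were centrifuged and pellets washed with PBS; wash and pellet were gamma-counted. Uptake = % of total added activity in pellet.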

[5] = C57 mice bearing B16F1 melanoma tumor, 180 min post-injection

sigma-1 receptor, sequence (Q60492 whole entry): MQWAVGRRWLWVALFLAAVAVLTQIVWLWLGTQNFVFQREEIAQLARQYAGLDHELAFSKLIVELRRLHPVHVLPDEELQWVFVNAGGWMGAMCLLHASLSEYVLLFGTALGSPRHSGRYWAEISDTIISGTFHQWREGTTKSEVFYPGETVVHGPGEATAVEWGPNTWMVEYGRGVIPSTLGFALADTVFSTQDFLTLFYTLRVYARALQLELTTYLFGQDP

CCN(CC)CCNC(=O)c1ccc(OC)c(I)c1 [[^*I]IMBA, [^*I]N-(2-diethylaminoethyl) 3-iodo 4-methoxybenzamide]
radioiodine uptake in blood ([1]; 60 min post injection): 0.84±0.08 %ID/g | radioiodine uptake in liver ([1]; 60 min post injection): 3.09±0.45 %ID/g | radioiodine uptake in lungs ([1]; 60 min post injection): 1.06±0.23 %ID/g | radioiodine uptake in intestine [1]: 7.70±4.70 %ID/g | radioiodine uptake in the stomach [1]: 9.72±1.51 %ID/g

CCN(CC)CCNC(=O)c1ccc(F)cc1 [DAFBA, N-(2-diethylaminoethyl)-4-fluorobenzamide]
IC50 (sigma-1 receptor): > 1 µM | IC50 (sigma-2 receptor): > 1 µM

CCN(CC)CCNC(=O)c1ccc([18F])cc1 [[^18F]-DAFBA, N-(2-diethylaminoethyl)-4-[^18F]fluorobenzamide]
F-18 uptake in brain, Percent Injected Dose per gram Tissue ([2]; 30 min post injection): 2.02 ± 0.35 %ID/g | F-18 uptake in heart, Percent Injected Dose per gram Tissue ([2]; 30 min post injection): 1.25 ± 0.28 %ID/g | F-18 uptake in intestine, Percent Injected Dose per gram Tissue ([2]; 30 min post injection): 1.94 ± 0.51 %ID/g | F-18 uptake in kidneys, Percent Injected Dose per gram Tissue ([2]; 30 min post injection): 4.50 ± 1.33 %ID/g | F-18 uptake in liver, Percent Injected Dose per gram Tissue ([2]; 30 min post injection): 3.27 ± 0.90 %ID/g | F-18 uptake in lung, Percent Injected Dose per gram Tissue ([2]; 30 min post injection): 2.46 ± 1.27 %ID/g | F-18 uptake in muscle, Percent Injected Dose per gram Tissue ([2]; 30 min post injection): 1.09 ± 0.18 %ID/g | F-18 uptake in spleen, Percent Injected Dose per gram Tissue ([2]; 30 min post injection): 2.14 ± 0.41 %ID/g | F-18 uptake in the tumor ([2]; 60 min post injection): 7.00±2.76 %ID/g | F-18 uptake in blood, Percent Injected Dose per gram Tissue ([2]; 60 min post injection): 0.68 ± 0.21 %ID/g | F-18 uptake in bone, Percent Injected Dose per gram Tissue ([2]; 60 min post injection): 0.90 ± 0.27 %ID/g | F-18 uptake in brain, Percent Injected Dose per gram Tissue ([2]; 60 min post injection): 1.68 ± 0.43 %ID/g | F-18 uptake in heart, Percent Injected Dose per gram Tissue ([2]; 60 min post injection): 1.27 ± 0.50 %ID/g | F-18 uptake in intestine, Percent Injected Dose per gram Tissue ([2]; 60 min post injection): 1.98 ± 0.88 %ID/g | F-18 uptake in kidneys, Percent Injected Dose per gram Tissue ([2]; 60 min post injection): 5.38 ± 1.86 %ID/g | F-18 uptake in liver, Percent Injected Dose per gram Tissue ([2]; 60 min post injection): 5.01 ± 2.06 %ID/g | F-18 uptake in lung, Percent Injected Dose per gram Tissue ([2]; 60 min post injection): 2.48 ± 1.27 %ID/g | F-18 uptake in muscle, Percent Injected Dose per gram Tissue ([2]; 60 min post injection): 1.10 ± 0.38 %ID/g | F-18 uptake in spleen, Percent Injected Dose per gram Tissue ([2]; 60 min post injection): 1.83 ± 0.54 %ID/g | F-18 uptake in the tumor ([2]; 120 min post injection): 6.57±1.66 %ID/g | F-18 uptake in bone, Percent Injected Dose per gram Tissue ([2]; 120 min post injection): 0.57 ± 0.32 %ID/g | F-18 uptake in brain, Percent Injected Dose per gram Tissue ([2]; 120 min post injection): 0.64 ± 0.40 %ID/g | F-18 uptake in kidneys, Percent Injected Dose per gram Tissue ([2]; 120 min post injection): 1.41 ± 0.11 %ID/g | F-18 uptake in liver, Percent Injected Dose per gram Tissue ([2]; 120 min post injection): 2.35 ± 1.20 %ID/g | F-18 uptake in lung, Percent Injected Dose per gram Tissue ([2]; 120 min post injection): 1.47 ± 0.47 %ID/g | F-18 uptake in muscle, Percent Injected Dose per gram Tissue ([2]; 120 min post injection): 0.57 ± 0.54 %ID/g | F-18 uptake in spleen, Percent Injected Dose per gram Tissue ([2]; 120 min post injection): 0.71 ± 0.37 %ID/g | F-18 uptake in blood, Percent Injected Dose per gram Tissue ([2]; 180 min post injection): 0.13 ± 0.03 %ID/g | F-18 uptake in bone, Percent Injected Dose per gram Tissue ([2]; 180 min post injection): 0.17 ± 0.05 %ID/g | F-18 uptake in brain, Percent Injected Dose per gram Tissue ([2]; 180 min post injection): 0.29 ± 0.05 %ID/g | F-18 uptake in heart, Percent Injected Dose per gram Tissue ([2]; 180 min post injection): 0.21 ± 0.04 %ID/g | F-18 uptake in kidneys, Percent Injected Dose per gram Tissue ([2]; 180 min post injection): 0.83 ± 0.23 %ID/g | F-18 uptake in muscle, Percent Injected Dose per gram Tissue ([2]; 180 min post injection): 0.17 ± 0.03 %ID/g | F-18 uptake in spleen, Percent Injected Dose per gram Tissue ([2]; 180 min post injection): 0.44 ± 0.25 %ID/g | tumor to blood ratio ([2]; C57 mice bearing B16F1 melanoma tumor, 60 min post-injection): 8.3±3 | tumor to liver ratio [2, 5]: 6.33±1.9 | tumor to lung ratio [2, 5]: 21.90±4.68 and > 20 | tumor to muscle ratio [2, 5]: 32.91±6.11 and > 20 | tumor to spleen ratio [2, 5]: 14.90±6.47 | F-18 uptake in blood, Percent Injected Dose per gram Tissue ([3]; 30 min post injection): 0.78 ± 0.07 %ID/g | F-18 uptake in bone, Percent Injected Dose per gram Tissue ([3]; 30 min post injection): 0.81 ± 0.19 %ID/g | F-18 uptake in brain, Percent Injected Dose per gram Tissue ([3]; 30 min post injection): 2.16 ± 0.32 %ID/g | F-18 uptake in heart, Percent Injected Dose per gram Tissue ([3]; 30 min post injection): 1.10 ± 0.14 %ID/g | F-18 uptake in kidneys, Percent Injected Dose per gram Tissue ([3]; 30 min post injection): 4.13 ± 0.68 %ID/g | F-18 uptake in liver, Percent Injected Dose per gram Tissue ([3]; 30 min post injection): 3.12 ± 0.62 %ID/g | F-18 uptake in lung, Percent Injected Dose per gram Tissue ([3]; 30 min post injection): 1.75 ± 0.43 %ID/g | F-18 uptake in muscle, Percent Injected Dose per gram Tissue ([3]; 30 min post injection): 0.88 ± 0.13 %ID/g | F-18 uptake in spleen, Percent Injected Dose per gram Tissue ([3]; 30 min post injection): 2.35 ± 0.07 %ID/g | F-18 uptake in blood, Percent Injected Dose per gram Tissue ([3]; 60 min post injection): 0.67 ± 0.05 %ID/g | F-18 uptake in brain, Percent Injected Dose per gram Tissue ([3]; 60 min post injection): 1.54 ± 0.24 %ID/g | F-18 uptake in heart, Percent Injected Dose per gram Tissue ([3]; 60 min post injection): 0.92 ± 0.10 %ID/g | F-18 uptake in intestine, Percent Injected Dose per gram Tissue ([3]; 60 min post injection): 1.39 ± 0.54 %ID/g | F-18 uptake in liver, Percent Injected Dose per gram Tissue ([3]; 60 min post injection): 3.61 ± 0.48 %ID/g | F-18 uptake in lung, Percent Injected Dose per gram Tissue ([3]; 60 min post injection): 1.84 ± 0.41 %ID/g | F-18 uptake in muscle, Percent Injected Dose per gram Tissue ([3]; 60 min post injection): 0.65 ± 0.11 %ID/g | F-18 uptake in spleen, Percent Injected Dose per gram Tissue ([3]; 60 min post injection): 1.87 ± 0.46 %ID/g | F-18 uptake in brain, Percent Injected Dose per gram Tissue ([3]; 120 min post injection): 0.52 ± 0.07 %ID/g | F-18 uptake in heart, Percent Injected Dose per gram Tissue ([3]; 120 min post injection): 0.28 ± 0.05 %ID/g | F-18 uptake in intestine, Percent Injected Dose per gram Tissue ([3]; 120 min post injection): 0.26 ± 0.26 %ID/g | F-18 uptake in kidneys, Percent Injected Dose per gram Tissue ([3]; 120 min post injection): 1.58 ± 0.51 %ID/g | F-18 uptake in blood, Percent Injected Dose per gram Tissue ([3]; 180 min post injection): 0.21 ± 0.03 %ID/g | F-18 uptake in bone, Percent Injected Dose per gram Tissue ([3]; 180 min post injection): 0.24 ± 0.10 %ID/g | F-18 uptake in heart, Percent Injected Dose per gram Tissue ([3]; 180 min post injection): 0.23 ± 0.03 %ID/g | F-18 uptake in intestine, Percent Injected Dose per gram Tissue ([3]; 180 min post injection): 0.40 ± 0.11 %ID/g | F-18 uptake in kidneys, Percent Injected Dose per gram Tissue ([3]; 180 min post injection): 1.34 ± 0.36 %ID/g | F-18 uptake in liver, Percent Injected Dose per gram Tissue ([3]; 180 min post injection): 1.12 ± 0.20 %ID/g | F-18 uptake in lung, Percent Injected Dose per gram Tissue ([3]; 180 min post injection): 0.49 ± 0.07 %ID/g | F-18 uptake in spleen, Percent Injected Dose per gram Tissue ([3]; 180 min post injection): 0.53 ± 0.08 %ID/g | logP [4]: 1.7 | percent uptake by cells (percent of total added radioactivity) (B16F1 melanoma cells): 5.60±2.67%
